Assay results: ChEMBL document CHEMBL4138271, “Crystal Structures and Human Leukemia Cell Apoptosis Inducible Activities of Parthenolide Analogues Isolated from Piptocoma rufescens” (J Nat Prod, 2018)
pIC50: −log10 of the molar value. Calls of active or inactive are those of the source. The calls are words filed in the database; no cut-off is given here.

What was measured:
MOLM-13 [1] = assay: Cytotoxicity against human MOLM13 cells after 72 hrs by MTS assay; format: functional, cell-based; details: MOLM-13, 72 h
EOL1 [2] = assay: Cytotoxicity against human EOL-1 cells after 72 hrs by MTS assay; format: functional, cell-based; details: EOL1, 72 h
MOLM-13 [3] = assay: Synergistic antileukemic activity against human MOLM13 cells assessed as concentration required for <= 75% cell survival after 72 hrs in presence of midostaurin by CellTiter 96 AQueous One solution cell proliferation assay; format: functional
EOL1 [4] = assay: Synergistic antileukemic activity against human EOL-1 cells assessed as concentration required for <= 75% cell survival after 72 hrs in presence of midostaurin by CellTiter 96 AQueous One solution cell proliferation assay; format: functional
MOLM-13 [5] = assay: Induction of apoptosis in human MOLM13 cells assessed as live cells at 0.81 uM after 24 hrs by Annexin-V FITC/7-AAD staining based flow cytometric method (reference value: 86.8%); format: functional
MOLM-13 [6] = assay: Induction of apoptosis in human MOLM13 cells assessed as early apoptotic cells at 0.81 uM after 24 hrs by Annexin-V FITC/7-AAD staining based flow cytometric method (reference value: 11.8%); format: functional
MOLM-13 [7] = assay: Induction of apoptosis in human MOLM13 cells assessed as late apoptotic cells at 0.81 uM after 24 hrs by Annexin-V FITC/7-AAD staining based flow cytometric method (reference value: 1.43%); format: functional
MOLM-13 [8] = assay: Induction of apoptosis in human MOLM13 cells assessed as necrotic cells at 0.81 uM after 24 hrs by Annexin-V FITC/7-AAD staining based flow cytometric method (reference value: 0%); format: functional
MOLM-13 [9] = assay: Induction of apoptosis in human MOLM13 cells assessed as live cells at 1.6 uM after 24 hrs by Annexin-V FITC/7-AAD staining based flow cytometric method (reference value: 86.8%); format: functional
MOLM-13 [10] = assay: Induction of apoptosis in human MOLM13 cells assessed as early apoptotic cells at 1.6 uM after 24 hrs by Annexin-V FITC/7-AAD staining based flow cytometric method (reference value: 11.8%); format: functional
MOLM-13 [11] = assay: Induction of apoptosis in human MOLM13 cells assessed as late apoptotic cells at 1.6 uM after 24 hrs by Annexin-V FITC/7-AAD staining based flow cytometric method (reference value: 1.43%); format: functional
MOLM-13 [12] = assay: Induction of apoptosis in human MOLM13 cells assessed as necrotic cells at 1.6 uM after 24 hrs by Annexin-V FITC/7-AAD staining based flow cytometric method (reference value: 0%); format: functional
MOLM-13 [13] = assay: Induction of apoptosis in human MOLM13 cells assessed as live cells at 4 uM after 24 hrs by Annexin-V FITC/7-AAD staining based flow cytometric method (reference value: 86.8%); format: functional
MOLM-13 [14] = assay: Induction of apoptosis in human MOLM13 cells assessed as early apoptotic cells at 4 uM after 24 hrs by Annexin-V FITC/7-AAD staining based flow cytometric method (reference value: 11.8%); format: functional
MOLM-13 [15] = assay: Induction of apoptosis in human MOLM13 cells assessed as late apoptotic cells at 4 uM after 24 hrs by Annexin-V FITC/7-AAD staining based flow cytometric method (reference value: 1.43%); format: functional
MOLM-13 [16] = assay: Induction of apoptosis in human MOLM13 cells assessed as necrotic cells at 4 uM after 24 hrs by Annexin-V FITC/7-AAD staining based flow cytometric method (reference value: 0%); format: functional
EOL1 [17] = assay: Induction of apoptosis in human EOL-1 cells assessed as live cells at 0.81 uM after 24 hrs by Annexin-V FITC/7-AAD staining based flow cytometric method (reference value: 97.5%); format: functional
EOL1 [18] = assay: Induction of apoptosis in human EOL-1 cells assessed as early apoptotic cells at 0.81 uM after 24 hrs by Annexin-V FITC/7-AAD staining based flow cytometric method (reference value: 1.94%); format: functional
EOL1 [19] = assay: Induction of apoptosis in human EOL-1 cells assessed as late apoptotic cells at 0.81 uM after 24 hrs by Annexin-V FITC/7-AAD staining based flow cytometric method (reference value: 0.535%); format: functional
EOL1 [20] = assay: Induction of apoptosis in human EOL-1 cells assessed as necrotic cells at 0.81 uM after 24 hrs by Annexin-V FITC/7-AAD staining based flow cytometric method (reference value: 0.032%); format: functional
EOL1 [21] = assay: Induction of apoptosis in human EOL-1 cells assessed as live cells at 1.6 uM after 24 hrs by Annexin-V FITC/7-AAD staining based flow cytometric method (reference value: 97.5%); format: functional
EOL1 [22] = assay: Induction of apoptosis in human EOL-1 cells assessed as early apoptotic cells at 1.6 uM after 24 hrs by Annexin-V FITC/7-AAD staining based flow cytometric method (reference value: 1.94%); format: functional
EOL1 [23] = assay: Induction of apoptosis in human EOL-1 cells assessed as late apoptotic cells at 1.6 uM after 24 hrs by Annexin-V FITC/7-AAD staining based flow cytometric method (reference value: 0.535%); format: functional
EOL1 [24] = assay: Induction of apoptosis in human EOL-1 cells assessed as necrotic cells at 1.6 uM after 24 hrs by Annexin-V FITC/7-AAD staining based flow cytometric method (reference value: 0.032%); format: functional
EOL1 [25] = assay: Induction of apoptosis in human EOL-1 cells assessed as live cells at 4 uM after 24 hrs by Annexin-V FITC/7-AAD staining based flow cytometric method (reference value: 97.5%); format: functional
EOL1 [26] = assay: Induction of apoptosis in human EOL-1 cells assessed as early apoptotic cells at 4 uM after 24 hrs by Annexin-V FITC/7-AAD staining based flow cytometric method (reference value: 1.94%); format: functional
EOL1 [27] = assay: Induction of apoptosis in human EOL-1 cells assessed as late apoptotic cells at 4 uM after 24 hrs by Annexin-V FITC/7-AAD staining based flow cytometric method (reference value: 0.535%); format: functional
EOL1 [28] = assay: Induction of apoptosis in human EOL-1 cells assessed as necrotic cells at 4 uM after 24 hrs by Annexin-V FITC/7-AAD staining based flow cytometric method (reference value: 0.032%); format: functional
MOLM-13 [29] = assay: Induction of apoptosis in human MOLM13 cells assessed as caspase-3 activation at 10 uM after 72 hrs by immunoblotting analysis; format: functional, cell-based
How it was run: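 MOLM-13 cells treated 72 h with test compounds at 10 μM or PKC412 at 10 nM. Cells washed in ice-cold PBS, lysed at 10^8 cells/mL in NP-40 hypertonic buffer (pH 7.5) with protease/phosphatase inhibitors, then run on SDS-PAGE and PVDF. Blots probed 12 h with rabbit monoclonal cleaved caspase-3 (Asp175), β-actin as loading control. Representative of three independent experiments.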

EOL1 [30] = assay: Induction of apoptosis in human EOL-1 cells assessed as caspase-3 activation at 10 uM after 72 hrs by immunoblotting analysis; format: functional, cell-based
How it was run: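 EOL-1 cells (RPMI 1640, 10% FBS, 37 °C, 5% CO2) exposed 72 h; compounds at 10 μM, PKC412 at 10 nM. Harvested, PBS-washed, lysed in hypertonic NP-40 buffer with protease/phosphatase inhibitors; SDS-PAGE, PVDF transfer, rabbit monoclonal cleaved caspase-3 (Asp175) antibody 12 h, secondary 1 h, chemiluminescent detection; β-actin loading control. Representative blots of three independent experiments.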

Q: What does the source list for C=C1C(=O)O[C@@H]2C3O[C@]3(C)CC/C=C(\C)CC[C@@H]12 (stereo not given in full)?
A: pIC50 (MOLM-13 [1]): 5.00; pIC50 (EOL1 [2]): 5.12; Activity (MOLM-13 [3]): 3.2 µM; Activity (EOL1 [4]): 3.2 µM; Activity (MOLM-13 [5]): 90.6%; Activity (MOLM-13 [6]): 8.23%; Activity (MOLM-13 [7]): 1.14%; Activity (MOLM-13 [8]): 0.033%; Activity (MOLM-13 [9]): 94.3%; Activity (MOLM-13 [10]): 4.46%; Activity (MOLM-13 [11]): 1.23%; Activity (MOLM-13 [12]): 0.044%; Activity (MOLM-13 [13]): 92.4%; Activity (MOLM-13 [14]): 6.43%; Activity (MOLM-13 [15]): 1.02%; Activity (MOLM-13 [16]): 0.181%; Activity (EOL1 [17]): 98.1%; Activity (EOL1 [18]): 1.56%; Activity (EOL1 [19]): 0.329%; Activity (EOL1 [20]): 0.011%; Activity (EOL1 [21]): 97.2%; Activity (EOL1 [22]): 2.43%; Activity (EOL1 [23]): 0.361%; Activity (EOL1 [24]): 0.043%; Activity (EOL1 [25]): 97%; Activity (EOL1 [26]): 2.13%; Activity (EOL1 [27]): 0.697%; Activity (EOL1 [28]): 0.118%; Activity (MOLM-13 [29]): Active; Activity (EOL1 [30]): Active
